From ChEMBL document CHEMBL2203109, “3-Phenyl substituted 6,7-dimethoxyisoquinoline derivatives as FtsZ-targeting antibacterial agents” (Bioorg Med Chem, 2012)
In brackets after ≈: the same amount, converted by molar mass. Activity calls are given as the source filed them. No cut-off for these calls is given here.

Experiments:
HEK293 [1] = assay: Cytotoxicity against human HEK293 cells after 4 days by MTT assay; format: cell-based; conditions: HEK293, 96 h
Procedure, shortened: (§1)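 MTT assay. HEK293 or MDCK cells kept at 37 °C, 5% CO2 in DMEM, seeded at 1500 cells per well. Continuous 4-day exposure to varying drug concentrations in triplicate wells, with a drug-free control. MTT read at end of day 4; IC50 determined.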

MDCK = assay: Cytotoxicity against dog MDCK cells after 4 days by MTT assay; format: cell-based; conditions: Canis lupus familiaris, 96 h; procedure, shortened: as §1
Enterococcus faecalis [2] = assay: Antibacterial activity against log-phase vancomycin-resistant Enterococcus faecalis ATCC 51575 assessed as growth inhibition after 24 hrs by broth microdilution method; format: functional; conditions: ATCC 51575, 24 h
Procedure, shortened: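 CLSI broth microdilution in brain–heart infusion broth; log-phase bacteria at 10^5 CFU/mL, two-fold serial dilutions 64 to 0.031 μg/mL; 24 h aerobic incubation at 37 °C; OD600 read-out; MIC taken as lowest concentration inhibiting growth ≥90%.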

Enterococcus faecalis [3] = assay: Antibacterial activity against log-phase vancomycin-sensitive Enterococcus faecalis ATCC 19433 assessed as growth inhibition after 24 hrs by broth microdilution method; format: functional; conditions: ATCC 19433, 24 h
Procedure, shortened: (§2)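 CLSI broth microdilution. Log-phase bacteria at 10^5 CFU/mL with two-fold serial dilutions (64 to 0.031 μg/mL). S. aureus tested in cation-adjusted Mueller-Hinton broth; E. faecalis in brain–heart infusion broth. Aerobic incubation 24 h at 37 °C. OD600 read; MIC is the lowest concentration giving ≥90% growth inhibition.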

Staphylococcus aureus [4] = assay: Antibacterial activity against log-phase methicillin-resistant Staphylococcus aureus ATCC 33591 assessed as growth inhibition after 24 hrs by broth microdilution method; format: functional; conditions: ATCC 33591, 24 h
Procedure, shortened: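 CLSI broth microdilution; 10^5 CFU/mL log-phase bacteria in cation-adjusted Mueller-Hinton broth with 2% NaCl, two-fold serial dilutions from 64 to 0.031 μg/mL; aerobic incubation 24 h at 37 °C; growth read as OD600; MIC = lowest concentration giving ≥90% growth inhibition.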

Staphylococcus aureus [5] = assay: Antibacterial activity against log-phase methicillin-sensitive Staphylococcus aureus 8325-4 assessed as growth inhibition after 24 hrs by broth microdilution method; format: functional; conditions: 8325-4, 24 h; procedure, shortened: as §2
[6] = biological target: T1, Cell division protein FtsZ (Staphylococcus aureus) (UniProt P0A031); assay: Induction of Staphylococcus aureus FtsZ polymerization at 40 ug/ml measured for 60 mins by microtiter plate-based light scattering assay
T1 sequence (whole entry): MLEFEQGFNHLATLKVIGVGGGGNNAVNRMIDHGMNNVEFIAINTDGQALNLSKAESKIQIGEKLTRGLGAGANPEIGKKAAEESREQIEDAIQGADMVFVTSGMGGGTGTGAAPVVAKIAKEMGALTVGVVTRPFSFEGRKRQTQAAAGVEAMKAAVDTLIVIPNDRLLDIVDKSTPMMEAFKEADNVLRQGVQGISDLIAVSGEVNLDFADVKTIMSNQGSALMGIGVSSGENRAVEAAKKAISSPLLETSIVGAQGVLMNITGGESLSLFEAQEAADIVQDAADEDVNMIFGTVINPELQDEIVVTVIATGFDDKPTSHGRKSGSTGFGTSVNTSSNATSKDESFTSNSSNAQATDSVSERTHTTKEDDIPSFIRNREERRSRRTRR
Procedure, shortened: (§3)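 Turbidity assay. 10 μM SaFtsZ plus compound (0–40 μg/mL) in 50 mM Tris HCl pH 7.4, 50 mM KCl, 2 mM magnesium acetate, 5 mM CaCl2, pre-equilibrated 10 min at room temperature. Started by adding 1 mM GTP or FtsZ; A340 followed for 60 min at 25 °C. For polymer stability, 1 mM GDP added mid-run.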

HEK293 [7] = assay: Cytotoxicity against human HEK293 cells at 10 uM after 4 days by MTT assay; format: cell-based; conditions: hek293, 96 h; procedure, shortened: as §1
[8] = biological target: T1, Cell division protein FtsZ (Staphylococcus aureus); assay: Induction of Staphylococcus aureus FtsZ polymerization measured for 60 mins by microtiter plate-based light scattering assay; procedure, shortened: as §3
[9] = biological target: T1, Cell division protein FtsZ (Staphylococcus aureus); assay: Induction of Staphylococcus aureus FtsZ polymerization at 40 ug/ml measured for 60 mins by microtiter plate-based light scattering assay in presence of GTP
[10] = biological target: T1, Cell division protein FtsZ (Staphylococcus aureus); assay: Residual Staphylococcus aureus GTPase activity assessed as inorganic phosphate release upon GTP hydrolysis at 40 ug/ml preincubated for 10 mins before substrate addition measured after 2 hrs by malachite green based colorimetric analysis

With `COc1cc2cc(-c3cccc(-c4ccccc4)c3)nc(N=C(N)N)c2cc1OC` the IC50 (HEK293 [1]) was 2200 nM, the IC50 (MDCK) was 2.2 µM and the MIC90 (Enterococcus faecalis [2]) was 8 µg/mL (≈ 20.1 µM). For the same molecule, the MIC90 (Enterococcus faecalis [3]) was 8 µg/mL (≈ 20.1 µM), the MIC90 (Staphylococcus aureus [4]) was 4 µg/mL (≈ 10 µM) and the MIC90 (Staphylococcus aureus [5]) was 8 µg/mL (≈ 20.1 µM).
With `COc1cc2cc(-c3cccc(-c4ccccc4)c3)nc(C)c2c(OC)c1OC` the MIC90 (Enterococcus faecalis [2]) was > 64 µg/mL, the MIC90 (Enterococcus faecalis [3]) was > 64 µg/mL and the MIC90 (Staphylococcus aureus [4]) was > 64 µg/mL. For the same molecule, the MIC90 (Staphylococcus aureus [5]) was > 64 µg/mL.
`COc1cc2cc(-c3cccc(-c4ccccc4)c3)nc(C#N)c2cc1OC` was tested, and the MIC90 (Enterococcus faecalis [2]) was > 64 µg/mL, the MIC90 (Enterococcus faecalis [3]) was > 64 µg/mL and the MIC90 (Staphylococcus aureus [4]) was > 64 µg/mL. The MIC90 (Staphylococcus aureus [5]) was > 64 µg/mL.
`COc1cc2cc(-c3cccc(-c4ccccc4)c3)[n+](C)c(C)c2c(OC)c1OC.[I-]` gave an MIC90 (Enterococcus faecalis [2]) of 32 µg/mL, an MIC90 (Enterococcus faecalis [3]) of 32 µg/mL and an MIC90 (Staphylococcus aureus [4]) of 8 µg/mL. The MIC90 (Staphylococcus aureus [5]) was 8 µg/mL.
In the case of `COc1ccc2cc3[n+](cc2c1OC)CCc1cc2c(cc1-3)OCO2` [BERBERINE], the Activity [6] is reported as “inactive”, the MIC90 (Enterococcus faecalis [2]) is reported as > 64 µg/mL and the MIC90 (Enterococcus faecalis [3]) is reported as > 64 µg/mL. The MIC90 (Staphylococcus aureus [4]) was > 64 µg/mL and the MIC90 (Staphylococcus aureus [5]) was > 64 µg/mL.
`COc1cc2cc(-c3cccc(-c4ccccc4)c3)[n+](C)c(N(C)C)c2cc1OC.[I-]` was tested, and the MIC90 (Enterococcus faecalis [2]) was 64 µg/mL, the MIC90 (Enterococcus faecalis [3]) was 64 µg/mL and the MIC90 (Staphylococcus aureus [4]) was 32 µg/mL. It also gave an MIC90 (Staphylococcus aureus [5]) of 8 µg/mL.
With `COc1cc2cc(-c3cccc(C(C)(C)C)c3)nc(C)c2cc1OC` the Activity [6] was “inactive”, the MIC90 (Enterococcus faecalis [2]) was > 64 µg/mL and the MIC90 (Enterococcus faecalis [3]) was > 64 µg/mL. For the same molecule, the MIC90 (Staphylococcus aureus [4]) was > 64 µg/mL and the MIC90 (Staphylococcus aureus [5]) was > 64 µg/mL.
In the case of `COc1cc2cc(-c3cccc(C(C)(C)C)c3)nc(CCN=C(N)N)c2cc1OC`, the Activity (HEK293 [7]) is reported as “Non-toxic”, the Activity [8] is reported as “Dose-dependent effect” and the Activity [6] is reported as “Active”. For the same molecule, the MIC90 (Enterococcus faecalis [2]) was 16 µg/mL (≈ 39.4 µM), the MIC90 (Enterococcus faecalis [3]) was 16 µg/mL (≈ 39.4 µM) and the MIC90 (Staphylococcus aureus [4]) was 4 µg/mL (≈ 9.84 µM). For the same molecule, the MIC90 (Staphylococcus aureus [5]) was 4 µg/mL (≈ 9.84 µM), the Activity [9] was “Active” and the residual activity [10] was 66.5%.
With `COc1cc2cc(-c3cccc(-c4ccccc4)c3)nc(CN)c2cc1OC` the IC50 (HEK293 [1]) was 3000 nM, the IC50 (MDCK) was 7 µM and the MIC90 (Enterococcus faecalis [2]) was > 64 µg/mL. For the same molecule, the MIC90 (Enterococcus faecalis [3]) was > 64 µg/mL, the MIC90 (Staphylococcus aureus [4]) was 16 µg/mL (≈ 43.2 µM) and the MIC90 (Staphylococcus aureus [5]) was 8 µg/mL (≈ 21.6 µM).
With `COc1ccc2c(c[n+](C)c3c4cc5c(cc4ccc23)OCO5)c1OC` [CHELERYTHRINE] the MIC90 (Enterococcus faecalis [2]) was 32 µg/mL, the MIC90 (Enterococcus faecalis [3]) was 32 µg/mL and the MIC90 (Staphylococcus aureus [4]) was 4 µg/mL. For the same molecule, the MIC90 (Staphylococcus aureus [5]) was 4 µg/mL.
`COc1cc2cc(-c3cccc(-c4ccccc4)c3)nc(C)c2cc1OC` was tested, and the MIC90 (Enterococcus faecalis [2]) was > 64 µg/mL, the MIC90 (Enterococcus faecalis [3]) was > 64 µg/mL and the MIC90 (Staphylococcus aureus [4]) was > 64 µg/mL. The MIC90 (Staphylococcus aureus [5]) was > 64 µg/mL.
In the case of `CCC[C@@H]1C[C@@H](C(=O)N[C@@H]([C@H]2O[C@H](SC)[C@H](O)[C@@H](O)[C@H]2O)[C@H](C)Cl)N(C)C1` [CLINDAMYCIN], the MIC90 (Enterococcus faecalis [2]) is reported as > 64 µg/mL, the MIC90 (Enterococcus faecalis [3]) is reported as 2 µg/mL (≈ 4.71 µM) and the MIC90 (Staphylococcus aureus [4]) is reported as > 64 µg/mL. It also gave an MIC90 (Staphylococcus aureus [5]) of 0.03 µg/mL (≈ 0.0706 µM).
In the case of `COc1cc2cnc(-c3cccc(-c4ccccc4)c3)cc2cc1OC`, the MIC90 (Enterococcus faecalis [2]) is reported as > 64 µg/mL, the MIC90 (Enterococcus faecalis [3]) is reported as > 64 µg/mL and the MIC90 (Staphylococcus aureus [4]) is reported as > 64 µg/mL. For the same molecule, the MIC90 (Staphylococcus aureus [5]) was > 64 µg/mL.
With `COc1cc2cc(-c3cccc(-c4ccc(C(C)(C)C)cc4)c3)nc(C)c2cc1OC` the Activity [6] was “inactive”, the MIC90 (Enterococcus faecalis [2]) was > 64 µg/mL and the MIC90 (Enterococcus faecalis [3]) was > 64 µg/mL. The MIC90 (Staphylococcus aureus [4]) was > 64 µg/mL and the MIC90 (Staphylococcus aureus [5]) was > 64 µg/mL.
Molecule `COc1cc2cc(-c3cccc(C(C)(C)C)c3)[n+](C)c(C)c2cc1OC.[I-]` has an MIC90 (Enterococcus faecalis [2]) of 64 µg/mL, an MIC90 (Enterococcus faecalis [3]) of 64 µg/mL and an MIC90 (Staphylococcus aureus [4]) of 16 µg/mL. It also gave an MIC90 (Staphylococcus aureus [5]) of 16 µg/mL.
With `CN(C)[C@@H]1C(O)=C(C(N)=O)C(=O)[C@@]2(O)C(O)=C3C(=O)c4c(O)cccc4[C@@](C)(O)[C@H]3C[C@@H]12` [TETRACYCLINE] the MIC90 (Enterococcus faecalis [2]) was > 64 µg/mL, the MIC90 (Enterococcus faecalis [3]) was 0.5 µg/mL (≈ 1.13 µM) and the MIC90 (Staphylococcus aureus [4]) was 64 µg/mL (≈ 144 µM). For the same molecule, the MIC90 (Staphylococcus aureus [5]) was 0.06 µg/mL (≈ 0.135 µM).
